Data: ChEMBL document CHEMBL1127590 (J Med Chem, 1994)

Tests used:
[1] = In vitro inhibitory activity against human adrenal 3-beta hydroxy-delta 5-teroid isomerase
Procedure, shortened: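 Microsomes were prepared from human adrenal tissue by homogenization and differential centrifugation. Inhibitor in 50% DMSO was preincubated 10 min at 37 °C in 100 mM potassium phosphate pH 7.5 with 1 mM NAD+. The reaction was started with 100 nM [3H]DHEA and quenched in ethanol after 15 min. DHEA-to-androstenedione conversion was measured by radio-HPLC.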

[2] = target: T1, 3-oxo-5-alpha-steroid 4-dehydrogenase 1 (Homo sapiens, UniProt P18405); assay: In vitro inhibitory activity against human type 1 5-alpha reductase
T1 sequence (P18405 whole entry): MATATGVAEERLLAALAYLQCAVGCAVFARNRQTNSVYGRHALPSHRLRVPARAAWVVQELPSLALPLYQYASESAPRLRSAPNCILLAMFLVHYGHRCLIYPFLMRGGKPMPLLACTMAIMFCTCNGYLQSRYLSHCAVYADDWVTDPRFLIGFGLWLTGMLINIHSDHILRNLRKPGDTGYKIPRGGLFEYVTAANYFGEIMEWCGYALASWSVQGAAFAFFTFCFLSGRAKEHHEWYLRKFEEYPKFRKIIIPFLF
Procedure, shortened: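 Used microsomes from baculovirus-infected SF-9 cells expressing recombinant human type 1 5AR, at final enzyme 0.05–5 nM. Buffer at pH 7 and 37 °C contained an NADPH-regenerating system. Inhibitor was preincubated 10 min before adding 100 nM [3H]testosterone.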

[3] = target: T2, 3-oxo-5-alpha-steroid 4-dehydrogenase 2 (Homo sapiens, UniProt P31213); assay: In vitro inhibitory activity against human type 2 5-alpha reductase
T2 sequence (P31213 whole entry): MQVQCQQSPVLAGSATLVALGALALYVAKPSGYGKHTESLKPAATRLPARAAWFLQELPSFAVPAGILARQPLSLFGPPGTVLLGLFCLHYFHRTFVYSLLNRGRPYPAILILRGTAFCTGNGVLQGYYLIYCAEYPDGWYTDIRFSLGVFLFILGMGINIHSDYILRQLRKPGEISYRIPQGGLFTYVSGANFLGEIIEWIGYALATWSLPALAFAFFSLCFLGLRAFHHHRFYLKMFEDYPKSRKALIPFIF

Rattus norvegicus = assay: In vivo inhibition of T stimulated prostate growth in rats was reported after oral administration at a dose 10 mg/kg/day; type: functional, Prostate gland
Procedure, shortened: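 Rats were castrated, and 7 days later dosed orally once daily for 7 days at 10 mg/kg/day in 1 part cremophor:2 parts saline:0.5% Tween 80 (8 rats/group). Testosterone (40 μg/kg sc in corn oil) was given 4 h after each dose. Ventral prostates were weighed on day 8. Weight reduction was expressed as a percent of the finasteride reduction versus T-treated vehicle controls.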

| Structure (SMILES) | Ki [1] [nM] | Ki [2] [nM] | IC50 [3] [nM] | Reduction (Rattus norvegicus) [%] |
| --- | --- | --- | --- | --- |
| CCN(CC)C(=O)[C@H]1CCC2C3CN(C)C4=C(C)C(=O)CC[C@]4(C)C3CC[C@@]21C (some centres undefined) | 11 | 82 | – | – |
| C[C@]12CCC(=O)C(Br)=C1NCC1C2CC[C@@]2(C)C1CC[C@@H]2C(=O)NC12CC3CC(CC(C3)C1)C2 (some centres undefined) | 13 | 4.5 | < 0.1 | – |
| CCCC(=O)[C@H]1CCC2C3CNC4=CC(=O)CC[C@]4(C)C3CC[C@@]21C (some centres undefined) | 11 | 12 | – | – |
| CCCCCCCCC(=O)[C@H]1CCC2C3CNC4=CC(=O)CC[C@]4(C)C3CC[C@@]21C (some centres undefined) | 7.5 | 1 | < 0.1 | – |
| CC(C)(C)NC(=O)[C@H]1CCC2C3CNC4=CC(=O)CC[C@]4(C)C3CC[C@@]21C (some centres undefined) | 150 | – | – | – |
| CC1=C2N(C)CC3C(CC[C@@]4(C)C3CC[C@@H]4C(=O)NC(C)(C)C)[C@@]2(C)CCC1=O (some centres undefined) | 23 | 60 | – | – |
| CC(C)(C)N(O)C(=O)[C@H]1CCC2C3CNC4=CC(=O)CC[C@]4(C)C3CC[C@@]21C (some centres undefined) | 62 | 38 | – | – |
| CCCCN1CC2C(CC[C@@]3(C)C2CC[C@@H]3C(=O)N(CC)CC)[C@@]2(C)CCC(=O)C=C12 (some centres undefined) | 3600 | 7800 | – | – |
| CN1CC2C(CC[C@@]3(C)C2CC[C@@H]3C(=O)NC23CC4CC(CC(C4)C2)C3)[C@@]2(C)CCC(=O)C(Br)=C12 (some centres undefined) | 8.3 | 8.6 | 1.7 | – |
| CCN(CC)C(=O)[C@H]1CCC2C3CNC4=CC(=O)CC[C@]4(C)C3CC[C@@]21C (some centres undefined) | 60 | – | – | – |
| CCN(CC)C(=O)[C@H]1CCC2C3CNC4=C(Cl)C(=O)CC[C@]4(C)C3CC[C@@]21C (some centres undefined) | 27 | 51 | – | – |
| CCN(CC)C(=O)[C@H]1CCC2C3CN(C)C4=CC(=O)C5CC5[C@]4(C)C3CC[C@@]21C (some centres undefined) | 10 | 10000 | – | – |
| C[C@]12CC[C@H]3[C@@H](CNC4=CC(=O)CC[C@@]43C)[C@@H]1CC[C@@H]2C(=O)OC1[C@H]2C[C@@H]3C[C@@H](C[C@H]1C3)C2 (some centres undefined) | 180 | 6.9 | < 0.1 | – |
| CCN(CC)C(=O)[C@H]1CCC2C3CN(C(C)C)C4=CC(=O)CC[C@]4(C)C3CC[C@@]21C (some centres undefined) | 1100 | 3400 | 4.9 | – |
| CCN(CC)C(=O)[C@H]1CCC2C3CNC4=CC(=O)C=C[C@]4(C)C3CC[C@@]21C (some centres undefined) | 80 | 5800 | 3.5 | – |
| CCN(CC)C(=O)[C@H]1CCC2C3CN(C(C)=O)C4=CC(=O)CC[C@]4(C)C3CC[C@@]21C (some centres undefined) | 34000 | 40000 | 3000 | – |
| CN1CC2C(CC[C@@]3(C)C2CC[C@@H]3C(=O)NC23CC4CC(CC(C4)C2)C3)[C@@]2(C)C=CC(=O)C=C12 (some centres undefined) | 62 | 280 | 0.3 | – |
| CON(C)C(=O)[C@H]1CCC2C3CNC4=CC(=O)CC[C@]4(C)C3CC[C@@]21C (some centres undefined) | 50 | – | – | – |
| CCN(CC)C(=O)[C@H]1CCC2C3CNC4=C(Br)C(=O)CC[C@]4(C)C3CC[C@@]21C (some centres undefined) | 13 | 97 | 2.1 | – |
| CCN(CC)C(=O)[C@H]1CCC2C3CNC4=C(C)C(=O)CC[C@]4(C)C3CC[C@@]21C (some centres undefined) | 18 | 40 | – | 0 |
| CCN(CC)C(=O)[C@H]1CCC2C3CN(C)C4=CC(=O)C=C[C@]4(C)C3CC[C@@]21C (some centres undefined) | 22 | 1300 | 5.7 | – |
| C[C@]12CCC(=O)C=C1NCC1C2CC[C@@]2(C)C1CC[C@@H]2C(=O)NN(c1ccccc1)c1ccccc1 (some centres undefined) | 160 | – | – | – |
| COC(=O)[C@H]1CCC2C3CNC4=CC(=O)CC[C@]4(C)C3CC[C@@]21C (some centres undefined) | 12 | – | – | – |
| C[C@]12CCC(=O)C=C1NCC1C2CC[C@@]2(C)C1CC[C@@H]2C(=O)c1cccc2ccccc12 (some centres undefined) | 7.8 | 15 | < 0.1 | – |
| CC1=C2N(C)CC3C(CC[C@@]4(C)C3CC[C@@H]4C(=O)NC34CC5CC(CC(C5)C3)C4)[C@@]2(C)CCC1=O (some centres undefined) | 18 | 6.2 | 0.4 | – |
| CC(C)(C)NC(=O)[C@H]1CCC2C3CNC4=CC(=O)C=C[C@]4(C)C3CC[C@@]21C (some centres undefined) | 2200 | 2400 | 1.8 | – |
| CCN(CC)C(=O)[C@H]1CCC2C3CNC4=C(C)C(=O)C=C[C@]4(C)C3CC[C@@]21C (some centres undefined) | 91 | 280 | 8.1 | – |
